ROMK primary – human ROMK K+ channel modulation, primary screen. P48048. actives 2% (n = 130,000). B-score at 10 µM. Tet-inducible ROMK, thallium flux fluorescence; actives lie on both sides. AID 1918;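 active = signal ratio slope over the read window, or its plate-corrected B-score, at least 3 SD from the plate mean, either direction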;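 also: B-score of the F/F0 ratio slope over 7 to 12 s after thallium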
TRPN1 ag – activates the zebrafish TRPN1 channel; HEK293 zebrafish TRPN1-YFP, Fluo-8 calcium fluorescence; 100% = response to 87 µM carbachol; activation, % at 3 µM; actives 0.18% (n = 220,000);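 active = activation above its plate's cutoff, the mean activation of test wells on that plate plus 3 SD, cut at about 19% in these data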;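 also: 0% = DMSO alone and 100% = 87 µM carbachol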
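Material: zebrafish TRPN1-YFP in HEK293 cells; Doses: single test compound dose, 3 µM nominal, 0.3% DMSO; Timing: dye loading 1 h at 37 °C, then 30 min room temperature; Technique: intracellular calcium fluorescence with Fluo-8; Benchmarks: high carbachol 87 µM, low DMSO alone.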
ABCG2 block – human ABCG2 inhibition, ABCB1 as counter-screen; inhibition, % at 6.6 µM; actives 0.1% (n = 190,000); AID 1325; Q9UNQ0; IgMXP3 cells, JC-1 efflux, flow cytometry;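 active = inhibition above 80%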;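 also: 0% = DMSO and 100% = nicardipine control wells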
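Test system: IgMXP3 (ABCG2) plus far-red-tagged CCRF-Adr (ABCB1) cells. Reagent: JC-1 dye as substrate. Timing: 10 min exposure at 25 °C with rotation, no wash. Measured by: flow cytometric JC-1 green MFI at 530 nm. Read-out: percent efflux inhibition, scaled nicardipine 100% to DMSO 0%. Control set: nicardipine and DMSO wells.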
TRPML3 ag – human mucolipin-3 channel agonism; HEK293 TRPML3-YFP, Fluo-8 calcium fluorescence; 100% = the carbachol control signal; Q8TDD5; AID 1448; activation, % at 3 µM; actives 0.29% (n = 220,000);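 active = activation above its plate's cutoff, the mean activation of the plate's test wells plus 3 SD, cut at about 12% in these data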;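 also: 0% = DMSO only wells and 100% = carbachol wells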
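Material: TRPML3-YFP stable HEK293 cells | Dosing: One concentration, 3 µM nominal, 0.3% DMSO | Timing: 125 s total fluorescence read per well | Technique: Fluo-8 calcium dye fluorescence, ex 470-495, em 515-575 nm | Measure: Percent activation from peak-to-basal fluorescence ratio, scaled between DMSO and carbachol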
ABCB1 inh – inhibitors of human ABCB1 transporter, ABCG2 counter-screen. inhibition, % at 6.6 µM. P08183. actives 0.067% (n = 190,000). CCRF-Adr cells, JC-1 efflux, flow cytometry; in the data active = inhibition above about 40%;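 also: 0% = vehicle and 100% = reference inhibitor; higher value means more JC-1 retained so stronger ABCB1 efflux block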
Target sequence (P08183 whole entry, looked up): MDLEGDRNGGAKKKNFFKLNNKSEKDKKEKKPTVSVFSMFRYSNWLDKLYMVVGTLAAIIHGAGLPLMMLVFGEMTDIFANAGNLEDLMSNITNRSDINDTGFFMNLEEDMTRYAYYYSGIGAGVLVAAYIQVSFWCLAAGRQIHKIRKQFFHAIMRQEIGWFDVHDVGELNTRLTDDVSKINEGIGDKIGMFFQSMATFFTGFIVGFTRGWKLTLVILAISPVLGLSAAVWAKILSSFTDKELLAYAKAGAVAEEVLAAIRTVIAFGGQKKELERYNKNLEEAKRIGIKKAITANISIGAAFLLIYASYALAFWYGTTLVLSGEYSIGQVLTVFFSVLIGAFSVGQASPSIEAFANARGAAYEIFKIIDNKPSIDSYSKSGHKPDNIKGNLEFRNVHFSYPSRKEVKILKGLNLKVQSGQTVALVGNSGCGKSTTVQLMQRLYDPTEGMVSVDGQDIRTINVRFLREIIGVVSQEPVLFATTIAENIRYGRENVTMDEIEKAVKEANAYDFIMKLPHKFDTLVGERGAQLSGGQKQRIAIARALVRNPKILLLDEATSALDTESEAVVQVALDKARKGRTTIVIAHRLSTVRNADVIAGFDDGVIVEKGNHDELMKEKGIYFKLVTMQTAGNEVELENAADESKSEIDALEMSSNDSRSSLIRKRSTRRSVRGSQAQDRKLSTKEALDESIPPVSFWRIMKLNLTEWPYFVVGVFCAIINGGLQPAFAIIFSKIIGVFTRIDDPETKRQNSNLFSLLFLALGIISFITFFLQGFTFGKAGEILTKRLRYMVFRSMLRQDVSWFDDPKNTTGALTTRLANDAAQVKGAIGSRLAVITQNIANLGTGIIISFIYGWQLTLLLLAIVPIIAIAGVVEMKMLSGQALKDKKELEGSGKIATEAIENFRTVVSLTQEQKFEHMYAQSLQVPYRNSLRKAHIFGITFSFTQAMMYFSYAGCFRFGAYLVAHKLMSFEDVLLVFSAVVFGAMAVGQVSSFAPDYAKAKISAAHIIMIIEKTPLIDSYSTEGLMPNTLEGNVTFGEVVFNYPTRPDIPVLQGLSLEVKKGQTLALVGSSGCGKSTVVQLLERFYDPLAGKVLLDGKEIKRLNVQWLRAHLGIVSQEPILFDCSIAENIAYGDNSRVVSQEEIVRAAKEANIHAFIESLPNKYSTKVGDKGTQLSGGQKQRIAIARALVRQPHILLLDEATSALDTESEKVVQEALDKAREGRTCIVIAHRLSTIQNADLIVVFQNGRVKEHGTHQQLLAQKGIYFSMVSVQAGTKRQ
Calb biofilm kill – mixtures killing C. albicans biofilm. actives 0.02% (n = 120,000). C. albicans biofilm persisters + clotrimazole, fluorescence viability; primary screen in compound mixtures of four per well. inhibition, % at 7.6 µM;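 active = inhibition above 30.3% in the primary screen of four-compound pools, then above 30% when the compound was retested; inconclusive = passed the primary limit but could not be retested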;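 also: compounds exposed to preformed 24 h biofilms for 48 h; 0% = untreated biofilm control and 100% = clotrimazole plus chlorhexidine kill blank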
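Assay system: C. albicans biofilms / Medium: RPMI/MOPS medium, pH 7.0 / Schedule: biofilm formation 24 h, compound exposure 48 h, 37 °C / Measured by: Alamar Blue fluorescence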
ROMK retest – retested hit modulating human ROMK potassium channel | AID 1917 | ROMK thallium flux, fluorescence ratio; stronger effect = lower value | normalized thallium flux (F/F0 slope) at 10 µM | shares compounds with ROMK primary | actives 54% (n = 3,000);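 active = Flux at 10 µM at least 3 SD below or above vehicle control mean in one or both replicates; inconclusive = no clear call, values can overlap the other calls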
* marks the source's active call; other numbers are inactive results; u = inconclusive; x = no result shown. Only a selection was taken, and hits are over-represented in it overall.

SMILES	ROMK primary	TRPN1 ag	ABCG2 block	TRPML3 ag	ABCB1 inh	Calb biofilm kill	ROMK retest
C/C(=N\NC(=O)c1cccc(S(=O)(=O)N2CCOCC2)c1)c1cc2ccccc2o1	x	1	x	1	x	12	x
O=C1/C(=C\c2ccc(C(F)(F)F)cc2)CSc2sccc21	x	-3	x	-2	x	15	x
O=c1cc(CSc2nnc(-c3cccs3)n2Cc2ccccc2)nc2sc3ccccc3n12	x	2	3	-1	2	x	0.064*
CCc1ccc(CNC(=O)c2cc3c(C)nc4ccccc4c3o2)cc1	x	3	7	1	3	x	0.071
CCCN1CCN(CCCNC(=O)c2cc3c(=O)[nH]c4ccccc4c3s2)CC1	-3.8*	0	9	0	0	13	0.059*
CC1(C)CC(/C=C/c2ccccc2)=Nc2ccccc2N1	x	-2	x	-1	x	2	0.036*
O=C1N=C2SCCN2/C1=C\c1ccc(Cl)cc1	-7.6*	-1	3	1	1	x	0.047*
COc1ccc2oc(=O)c(-c3nc(C)cs3)cc2c1	-5.1*	1	5	1	1	x	0.072
CC(C)OC(=O)c1cc2c(=O)[nH]c(C(Cl)(Cl)Cl)nc2o1	-0.27	1	-2	1	-1	18	x
CC1=NNC(=O)C1Oc1ccccc1 (centres undefined)	x	2	x	0	x	11	x
O=S(=O)(/N=C(/Sc1ccccc1)c1ccccc1)c1ccccc1	-2.8*	-1	7	0	1	x	0.05*
CC(=O)Cc1nsc(NC(=O)c2ccc(Br)o2)n1	x	0	0	1	0	17	x
Cc1ccc(C)n1N1C(=O)/C(=C\c2ccc(Cl)cc2)SC1=S	x	1	-1	0	-1	x	x
O=C(COc1ccccc1)Nc1nccs1	3*	1	1	1	0	-10	0.077
O=C(O)Cc1ccc(N=Cc2c(O)ccc3ccccc23)cc1	x	1	7	1	1	14	0.081
Cc1ccc(C(=O)OCC(=O)Nc2c(Cl)cc(S(N)(=O)=O)cc2Cl)o1	x	1	x	0	x	24	x
O=C(O)c1ccc(NC2=C/C(=N/S(=O)(=O)c3ccccc3)c3ccccc3C2=O)cc1	-3.4*	-1	1	0	-1	17	0.052*
CC(C)(C)NC(=O)NC(=O)COC(=O)c1cccc(OC(F)F)c1	0.15	0	0	0	0	-3	x
O=C(N/N=C/c1c(Cl)[nH]c2ccccc12)c1ccc2c(c1)OCCO2	x	1	x	0	x	18	x
CC1CCCC(C)N1C(=S)SCC(=O)O (centres undefined)	-0.21	1	0	1	-1	12	x
COC(=O)c1ccccc1NC(=S)NC(=O)c1ccccc1	x	2	4	1	1	x	x
N/C(=N\OC(=O)c1ccc(Cl)c([N+](=O)[O-])c1)c1ccccn1	-3.8*	1	8	0	1	6	0.079
O=C1NC(Cc2c[nH]c3ccccc23)C(=O)N1Cc1ccc(CN2C(=O)NC(Cc3c[nH]c4ccccc34)C2=O)cc1 (centres undefined)	-3.9*	0	-5	1	0	-3	0.065*
COCCCNC(=O)CCCn1c(=O)c2ccccc2n(Cc2cccc([N+](=O)[O-])c2)c1=O	0.58	-1	4	0	1	15	x
Cc1ccc(S(=O)(=O)N(C)c2ccc(C(=O)N3CCN(Cc4ccc5c(c4)OCO5)CC3)cc2)cc1	-5*	3	17	3	7	x	0.063*
SMILES	ROMK primary	TRPN1 ag	ABCG2 block	TRPML3 ag	ABCB1 inh	Calb biofilm kill	ROMK retest
COc1ccc(C(=O)Cn2nnc(-c3ccccc3NC(=O)C(F)(F)F)n2)cc1	2*	2	4	0	2	x	0.073
COc1ccc(OC)c2[nH]c(=O)c(CCNC(=O)c3cccs3)cc12	1.1	0	10	0	1	13	x
CSCCC(NS(=O)(=O)c1ccc(Cl)cc1)C(=O)OCC(=O)N1CCOCC1 (centres undefined)	6.3*	2	0	0	0	x	0.094
O=C(NCc1ccccc1)N1CCC(n2cnc3cc(F)ccc32)CC1	x	1	4	-1	1	x	0.069*
COCC(=O)Nc1sc2c(c1C(=O)OC)C(C(=O)OC)CC2 (centres undefined)	x	-1	2	0	1	x	0.081
NNC(=O)c1csc(Cc2c(Cl)sc3ccc(Cl)cc23)n1	-2	1	x	0	x	25	x
CC1(C)NC(=O)N(CC(O)COc2ccc(-c3ccc(C#N)cc3)cc2)C1=O (centres undefined)	19*	8	3	5	0	x	0.077
COC(=O)c1ccc2c(=O)n(CCCCCC(=O)N3CCN(c4ccccc4)CC3)c(=O)[nH]c2c1	x	2	35	0	8	x	0.075
CSc1nsc(/C=C/Nc2ccc(Cl)cc2)c1C#N	x	1	0	6	0	x	x
COc1ccc(CCC(C)NC2C3CC4CC(C3)CC2C4)cc1 (centres undefined)	x	1	1	1	0	x	0.057*
[O-][n+]1onc2c1CCc1c-2nc(-c2ccccc2)n1OCc1ccccc1	0.046	0	0	0	0	x	x
CCC(=O)Nc1cccc(C2=NOC3(C2)C[C@H](C(N)=O)N(C(=O)CC#N)C3)c1 (some centres undefined)	x	x	x	x	x	9	x
CCOC(=O)N1CCN(c2ncnc3c2[nH]c2ccc(F)cc23)CC1	x	7	15	3	3	x	x
CC(C)N1CCC(N2CCN(Cc3ccc(-c4ccc(Cl)cc4)o3)CC2CCO)CC1 (centres undefined)	-3.7*	-1	1	0	-1	20	0.064*
COc1ccc(OCc2nc(-c3ccc(F)c(F)c3)cs2)cc1	x	1	x	1	x	20	x
Cc1cccc2cc(C#N)c(N3CCC(O)CC3)nc12	-0.083	1	10	0	0	12	x
CCOC(=O)CCS(=O)(=O)c1nc(-c2ccccc2)cc(C(F)(F)F)n1	-4.4*	0	9	1	0	x	0.055*
CCOC(=O)c1cnc2ccc(OC)cc2c1NCCc1ccc(OC)c(OC)c1	-4.1*	-1	31	0	38	14	0.055*
CC12COC3(C(=O)Nc4ccc(Cl)cc4)CC1CCC32C (centres undefined)	0.3	-2	8	0	2	6	x
C=C(C)CNC(=S)Nc1cccc(N)n1	-0.49	0	7	0	0	26	x
CCOC(=O)N1CCN(C(=O)CNC2CCCCCCC2)CC1	0.016	2	7	1	1	9	x
O=C1NC(=Nc2ccc3ccccc3c2)S/C1=C/c1ccco1	2.6*	0	2	-1	0	17	0.074
COc1ccc(N2CCN(C(=O)c3ccc(N(C)S(=O)(=O)c4ccc(C)cc4)cc3)CC2)cc1	-1.7	2	-1	1	0	7	x
